The record followed here is ChEMBL document CHEMBL3864138, “First discovery of novel 3-hydroxy-quinazoline-2,4(1H,3H)-diones as specific anti-vaccinia and adenovirus agents via 'privileged scaffold' refining approach” (Bioorg Med Chem Lett, 2016).

Data set [1] relates to Vaccinia virus. The data set can be described thus: Antiviral activity against Vaccinia virus infected in HEL cells assessed as inhibition of virus-induced cytopathicity. The format is functional, cell-based. To be noted: Orthopoxvirus vaccinia.
A further data set relates to Human adenovirus 2. The data set can be described thus: Antiviral activity against Human adenovirus 2 infected in HEL cells assessed as inhibition of virus-induced cytopathicity. Format: functional, cell-based. To be noted: Human mastadenovirus C.
Data set [2] can be described thus: Cytotoxicity against HEL cells assessed as alteration of cell morphology after 3 days by microscopic analysis. Conditions: human. Format: toxicity, cell-based. In short, it runs like this: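 HEL cell cultures were checked by microscopy for compound cytotoxicity, reported as MCC. The highest concentration tested was […].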
Data set [3] concerns Vaccinia virus. The data set can be described thus: Potency index, ratio of brivudin EC50 against Vaccinia virus infected in HEL cells to compound EC50 against Vaccinia virus infected in HEL cells. Format: functional, Orthopoxvirus vaccinia.
Data set [4] relates to Vaccinia virus. The data set can be described thus: Potency index, ratio of cidofovir EC50 against Vaccinia virus infected in HEL cells to compound EC50 against Vaccinia virus infected in HEL cells. Format: functional, Orthopoxvirus vaccinia.

Bounds are passed on as bounds.

Consider `Cn1c(=O)n(O)c(=O)c2cc(-c3cn(Cc4ccccc4F)nn3)ccc21`, for which the EC50 with Vaccinia virus [1] and with Human adenovirus 2 was more than 100 µM throughout. The MCC at 72 h in data set [2] is more than 100 µM.

`Cc1ccccc1Cn1cc(-c2ccc3c(c2)c(=O)n(O)c(=O)n3C)nn1`: the concentration giving a half-maximal response (EC50) in the data set with Vaccinia virus [1] and with Human adenovirus 2 was more than 100 µM in each case. Besides, the MCC at 72 h in data set [2] came out at 100 µM.

Take `CCn1c(=O)n(O)c(=O)c2cc(-c3cn(Cc4ccccc4F)nn3)ccc21`: the 50% effective concentration (EC50) with Vaccinia virus [1] is more than 100 µM; with Human adenovirus 2, 6.5 µM. In data set [2], the MCC at 72 h is more than 100 µM.

Turning to `CCn1c(=O)n(O)c(=O)c2cc(-c3cn(Cc4c(F)cccc4F)nn3)ccc21`, the 50% effective concentration (EC50) with Vaccinia virus [1] was more than 100 µM; in the data set on Human adenovirus 2, 8 µM. In addition, in data set [2], the MCC at 72 h is more than 100 µM.

Turning to `CCn1c(=O)n(O)c(=O)c2cc(-c3cn(Cc4ccccc4C)nn3)ccc21`, the concentration giving a half-maximal response (EC50) with Vaccinia virus [1] and in the data set on Human adenovirus 2 was more than 100 µM in each case. Besides, the MCC at 72 h in data set [2] is 20 µM.

As for `Cn1c(=O)n(O)c(=O)c2cc(-c3cn(Cc4ccccc4)nn3)ccc21`, the EC50 in the data set on Vaccinia virus [1] and in the data set with Human adenovirus 2 was more than 100 µM throughout. Besides, the MCC at 72 h in data set [2] is more than 100 µM.

In the case of `CCn1c(=O)n(O)c(=O)c2cc(-c3cn(Cc4ccc(C#N)cc4)nn3)ccc21`, the EC50 in the data set on Vaccinia virus [1] is 15 µM; with Human adenovirus 2 it was more than 100 µM. Besides, the MCC at 72 h in data set [2] was more than 100 µM.

Turning to `CCn1c(=O)n(O)c(=O)c2cc(-c3cn(Cc4ccc(F)c(F)c4)nn3)ccc21`, the figures for the EC50 in the data set with Vaccinia virus [1] and in the data set on Human adenovirus 2 were 1.9 µM and more than 100 µM, respectively. Moreover, the MCC at 72 h in data set [2] stood at 20 µM.

For `CCn1c(=O)n(O)c(=O)c2cc(-c3cn(Cc4ccc(F)cc4F)nn3)ccc21`, the EC50 in the data set on Vaccinia virus [1] and with Human adenovirus 2 was more than 100 µM each time. Also, the MCC at 72 h in data set [2] was 20 µM.

Take `Cn1c(=O)n(O)c(=O)c2cc(-c3cn(Cc4ccc(F)c(F)c4)nn3)ccc21`: the EC50 is 5 µM with Vaccinia virus [1] and more than 100 µM in the data set with Human adenovirus 2. For the same compound, the MCC at 72 h in data set [2] turned out to be 100 µM.

As for `CCn1c(=O)n(O)c(=O)c2cc(-c3cn(Cc4ccccc4)nn3)ccc21`, the results for the EC50 in the data set with Vaccinia virus [1] and with Human adenovirus 2 were more than 100 µM and 12 µM, respectively. Moreover, in data set [2], the MCC at 72 h is more than 100 µM.

As for `Cn1c(=O)n(O)c(=O)c2cc(-c3cn(Cc4ccc(F)cc4F)nn3)ccc21`, the EC50 in the data set with Vaccinia virus [1] and in the data set with Human adenovirus 2 was more than 100 µM each time. For the same compound, the MCC at 72 h in data set [2] amounted to 100 µM.

On to `CCn1c(=O)n(O)c(=O)c2cc(-c3cn(Cc4ccc([N+](=O)[O-])cc4)nn3)ccc21`, for which the figures for the EC50 in the data set on Vaccinia virus [1] and in the data set with Human adenovirus 2 were 1.7 µM and more than 100 µM, respectively. Also, the MCC at 72 h in data set [2] was more than 100 µM. Further, the “Ratio EC50” value with Vaccinia virus [3] was 8 - 15; in the data set with Vaccinia virus [4], 15.

Consider `Cn1c(=O)n(O)c(=O)c2cc(-c3cn(Cc4cccc(F)c4)nn3)ccc21`, for which the concentration giving a half-maximal response (EC50) with Vaccinia virus [1] and with Human adenovirus 2 was more than 100 µM throughout. Moreover, in data set [2], the MCC at 72 h is more than 100 µM.

Turning to `Cn1c(=O)n(O)c(=O)c2cc(-c3cn(Cc4c(Cl)cccc4Cl)nn3)ccc21`, the EC50 with Vaccinia virus [1] and in the data set on Human adenovirus 2 was more than 100 µM each time. Further, the MCC at 72 h in data set [2] is more than 100 µM.

For `Cn1c(=O)n(O)c(=O)c2cc(-c3cn(Cc4ccc([N+](=O)[O-])cc4)nn3)ccc21`, the figures for the 50% effective concentration (EC50) with Vaccinia virus [1] and in the data set on Human adenovirus 2 were 2.4 µM and more than 100 µM, respectively. The MCC at 72 h in data set [2] was more than 100 µM.

Turning to `CCn1c(=O)n(O)c(=O)c2cc(-c3cn(Cc4ccc(OC)cc4)nn3)ccc21`, the EC50 is more than 100 µM with Vaccinia virus [1] and 6.2 µM with Human adenovirus 2. For the same compound, the MCC at 72 h in data set [2] is more than 100 µM.

For the compound `CCn1c(=O)n(O)c(=O)c2cc(-c3cn(Cc4cc(F)ccc4F)nn3)ccc21`, the EC50 in the data set with Vaccinia virus [1] and with Human adenovirus 2 was more than 100 µM throughout. The MCC at 72 h in data set [2] came to 20 µM.

As to `Cn1c(=O)n(O)c(=O)c2cc(-c3cn(Cc4ccc(F)cc4)nn3)ccc21`, the EC50 in the data set on Vaccinia virus [1] and in the data set on Human adenovirus 2 was more than 100 µM each time. Also, the MCC at 72 h in data set [2] was more than 100 µM.

Turning to `COc1ccc(Cn2cc(-c3ccc4c(c3)c(=O)n(O)c(=O)n4C)nn2)cc1`, the concentration for a half-maximal effect (EC50) in the data set with Vaccinia virus [1] was more than 100 µM; in the data set with Human adenovirus 2, 12 µM. Also, the MCC at 72 h in data set [2] was more than 100 µM.

For `Cn1c(=O)n(O)c(=O)c2cc(-c3cn(Cc4ccc(C#N)cc4)nn3)ccc21`, the concentration giving a half-maximal response (EC50) in the data set on Vaccinia virus [1] and in the data set on Human adenovirus 2 was more than 100 µM in each case. Also, the MCC at 72 h in data set [2] is more than 100 µM.

As to `Cn1c(=O)n(O)c(=O)c2cc(-c3cn(Cc4c(F)cccc4F)nn3)ccc21`, the concentration giving a half-maximal response (EC50) in the data set with Vaccinia virus [1] and with Human adenovirus 2 was more than 100 µM each time. Further, the MCC at 72 h in data set [2] amounted to 100 µM.

For `CCn1c(=O)n(O)c(=O)c2cc(-c3cn(Cc4cccc(F)c4)nn3)ccc21`, the EC50 is more than 100 µM with Vaccinia virus [1] and 13 µM in the data set on Human adenovirus 2. Further, the MCC at 72 h in data set [2] is more than 100 µM.

In the case of `CCn1c(=O)n(O)c(=O)c2cc(-c3cn(Cc4ccc(F)cc4)nn3)ccc21`, the EC50 in the data set on Vaccinia virus [1] and with Human adenovirus 2 was more than 100 µM each time. The MCC at 72 h in data set [2] is 100 µM.

`Cn1c(=O)n(O)c(=O)c2cc(-c3cn(Cc4cc(F)ccc4F)nn3)ccc21`: the EC50 in the data set with Vaccinia virus [1] and in the data set on Human adenovirus 2 was more than 100 µM in each case. Moreover, the MCC at 72 h in data set [2] is more than 100 µM.

`CCn1c(=O)n(O)c(=O)c2cc(-c3cn(Cc4c(Cl)cccc4Cl)nn3)ccc21`: the concentration for a half-maximal effect (EC50) in the data set with Vaccinia virus [1] and in the data set on Human adenovirus 2 was more than 100 µM each time. In addition, the MCC at 72 h in data set [2] is more than 100 µM.

For the compound `Cc1cn([C@H]2C[C@H](F)[C@@H](CO)O2)c(=O)[nH]c1=O` [ALOVUDINE], the EC50 in the data set with Human adenovirus 2 was found to be 10 µM. Besides, the MCC at 72 h in data set [2] is more than 250 µM.

Regarding `O=c1[nH]c(=O)n([C@H]2C[C@H](O)[C@@H](CO)O2)cc1/C=C/Br` [BRIVUDINE], the EC50 with Vaccinia virus [1] amounted to 15 µM. In addition, the MCC at 72 h in data set [2] was more than 250 µM.

Consider `Nc1ccn(C[C@@H](CO)OCP(=O)(O)O)c(=O)n1` [CIDOFOVIR], for which the concentration giving a half-maximal response (EC50) in the data set with Vaccinia virus [1] is 25 µM; in the data set on Human adenovirus 2 it was 10 µM. In data set [2], the MCC at 72 h is more than 250 µM.

For `Nc1ccn([C@H]2CC[C@@H](CO)O2)c(=O)n1` [ZALCITABINE], in the data set with Human adenovirus 2, the EC50 was determined as 7.2 µM. For the same compound, the MCC at 72 h in data set [2] is more than 250 µM.
